Experimental data reported in ChEMBL document CHEMBL1121685, “Development of new mitomycin C and porfiromycin analogues” (J Med Chem, 1981).

What was measured:
Mus musculus [1] = assay: Effect of compound on total white blood cell count in BDG1 male mice, after intraperitoneal administration at a dose of 1.69 mg/kg on day 3; assay type: functional
Method in brief: (§1)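 BDG₁ male mice received a single ip dose on day 0. The dose series topped out at the LD₅₀ level, or at twice the optimal dose for some agents. Total white blood cell count was taken on days 3, 5 and 7 and expressed as % change from untreated controls. Significance was set at p ≤ 0.05 or p ≤ 0.01.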

Mus musculus [2] = assay: Effect of compound on total white blood cell count in BDG1 male mice, after intraperitoneal administration at a dose of 2.25 mg/kg on day 5; assay type: functional
Method in brief: (§2)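 Single ip dose given on day 0 to BDG1 male mice over a descending dose series. Total white blood cell count is expressed as % change from untreated control on days 3, 5 and 7. Significance is flagged at p ≤ 0.05 and p ≤ 0.01.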

Mus musculus [3] = assay: Effect of compound on total white blood cell count in BDG1 male mice, after intraperitoneal administration at a dose of 2.25 mg/kg on day 7; assay type: functional; method in brief: as §2
Mus musculus [4] = assay: Effect of compound on total white blood cell count in BDG1 male mice, after intraperitoneal administration at a dose of 1.27 mg/kg on day 3; assay type: functional; method in brief: as §1
Mus musculus [5] = assay: Effect of compound on total white blood cell count in BDG1 male mice, after intraperitoneal administration at a dose of 1.27 mg/kg on day 5; assay type: functional; method in brief: as §1
Mus musculus [6] = assay: Effect of compound on total white blood cell count in BDG1 male mice, after intraperitoneal administration at a dose of 3 mg/kg on day 7; assay type: functional; method in brief: as §2
Mus musculus [7] = assay: Effect of compound on total white blood cell count in BDG1 male mice, after intraperitoneal administration at a dose of 1.69 mg/kg on day 7; assay type: functional; method in brief: as §1
[8] = Therapeutic ratio is expressed as ratio of optimal dose and minimum effective dose; assay type: ADME; conditions: mouse; read-out: TR
Method in brief: (§3)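 10⁶ P-388 ascites cells implanted ip in CDF₁ female mice. Six mice per dose, 10 saline-injected controls, and a concurrent mitomycin C reference group. %T/C = median survival time of treated/control × 100. MED is the lowest dose giving %T/C > 125. Therapeutic ratio = optimal dose/MED.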

Mus musculus [9] = assay: Effect of compound on total white blood cell count in BDG1 male mice, after intraperitoneal administration at a dose of 3 mg/kg on day 3; assay type: functional; method in brief: as §2
Mus musculus [10] = assay: Effect of compound on total white blood cell count in BDG1 male mice, after intraperitoneal administration at a dose of 2.25 mg/kg on day 3; assay type: functional; method in brief: as §2
Mus musculus [11] = assay: Effect of compound on total white blood cell count in BDG1 male mice, after intraperitoneal administration at a dose of 3 mg/kg on day 5; assay type: functional; method in brief: as §2
Mus musculus [12] = assay: Effect of compound on total white blood cell count in BDG1 male mice, after intraperitoneal administration at a dose of 1.69 mg/kg on day 5; assay type: functional; method in brief: as §1
Mus musculus [13] = assay: Antitumor activity against P-388 murine leukemia cells in CDF1 female mice after intraperitoneal administration at the specified optimal dose of 3.2 mg/kg; assay type: functional
Mus musculus [14] = species: Mus musculus; assay: Half-wave potential produced by the compound at their optimal dose; assay type: functional; parameters: unit not given here
Mus musculus [15] = assay: Minimum effective dose that show activity against P-388 murine leukemia cells in CDF1 female mice, after intraperitoneal administration (optimal dose is 3.2 mg/kg); assay type: functional; conditions: P388, ip, read-out: MED; method in brief: as §3
Mus musculus [16] = assay: Effect of compound on total white blood cell count in BDG1 male mice, after intraperitoneal administration at a dose of 1.27 mg/kg on day 7; assay type: functional; method in brief: as §1
Mus musculus [17] = species: Mus musculus; assay: Degree of leukopenia produced by compound is assessed form Percent change in white cells on day 3; assay type: functional; method in brief: as §1
Mus musculus [18] = assay: Effect of compound on total white blood cell count in BDG1 male mice, after intraperitoneal administration at a dose of 44.25 mg/kg on day 3; assay type: functional
Method in brief: (§4)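 Single ip dose given on day 0 to BDG₁ male mice. Total white blood cell count measured on days 3, 5 and 7, expressed as % change from control. Highest dose was at the LD₅₀, or at twice the optimal dose where so footnoted. Significance reported at p ≤ 0.05 and p ≤ 0.01. D marks death of one or more mice.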

Mus musculus [19] = assay: Effect of compound on total white blood cell count in BDG1 male mice, after intraperitoneal administration at a dose of 44.25 mg/kg on day 5; assay type: functional; method in brief: as §4
Mus musculus [20] = assay: Effect of compound on total white blood cell count in BDG1 male mice, after intraperitoneal administration at a dose of 44.25 mg/kg on day 7; assay type: functional; method in brief: as §4
Mus musculus [21] = assay: Effect of compound on total white blood cell count in BDG1 male mice, after intraperitoneal administration at a dose of 59.0 mg/kg on day 3; assay type: functional; method in brief: as §4
Mus musculus [22] = assay: Minimum effective dose that show activity against P-388 murine leukemia cells in CDF1 female mice, after intraperitoneal administration (optimal dose is 25.6 mg/kg); assay type: functional; conditions: P388, ip, read-out: MED; method in brief: as §3
Mus musculus [23] = assay: Effect of compound on total white blood cell count in BDG1 male mice, after intraperitoneal administration at a dose of 59.0 mg/kg on day 7; assay type: functional; method in brief: as §4
Mus musculus [24] = assay: Effect of compound on total white blood cell count in BDG1 male mice, after intraperitoneal administration at a dose of 33.18 mg/kg on day 3; assay type: functional; method in brief: as §2
Mus musculus [25] = assay: Effect of compound on total white blood cell count in BDG1 male mice, after intraperitoneal administration at a dose of 59.0 mg/kg on day 5; assay type: functional; method in brief: as §4
Mus musculus [26] = assay: Effect of compound on total white blood cell count in BDG1 male mice, after intraperitoneal administration at a dose of 33.18 mg/kg on day 7; assay type: functional; method in brief: as §2
Mus musculus [27] = assay: Antitumor activity against P-388 murine leukemia cells in CDF1 female mice after intraperitoneal administration at the specified optimal dose of 25.6 mg/kg; assay type: functional
Mus musculus [28] = assay: Effect of compound on total white blood cell count in BDG1 male mice, after intraperitoneal administration at a dose of 33.18 mg/kg on day 5; assay type: functional; method in brief: as §2
Mus musculus [29] = assay: Effect of compound on total white blood cell count in BDG1 male mice, after intraperitoneal administration at a dose of 3.16 mg/kg on day 5; assay type: functional
Mus musculus [30] = assay: Number of tumored survivors, 45 days after administration of compound at a dose of 1 mg/kg/day in mice; assay type: functional
Mus musculus [31] = assay: Effect of compound on total white blood cell count in BDG1 male mice, after intraperitoneal administration at a dose of 4.22 mg/kg on day 7; assay type: functional
Mus musculus [32] = assay: Activity of compound dose of 0.5 mg/kg/day against Murine B-16 Melanocarcinoma in mice; assay type: functional
Mus musculus [33] = assay: Effect of compound on total white blood cell count in BDG1 male mice, after intraperitoneal administration at a dose of 3.16 mg/kg on day 7; assay type: functional
Mus musculus [34] = assay: Effect of compound on total white blood cell count in BDG1 male mice, after intraperitoneal administration at a dose of 7.5 mg/kg on day 5; assay type: functional
Mus musculus [35] = assay: Effect of compound on total white blood cell count in BDG1 male mice, after intraperitoneal administration at a dose of 7.5 mg/kg on day 7; assay type: functional
Mus musculus [36] = assay: Effect of compound on total white blood cell count in BDG1 male mice, after intraperitoneal administration at a dose of 5.63 mg/kg on day 3; assay type: functional
Mus musculus [37] = assay: Effect of compound on total white blood cell count in BDG1 male mice, after intraperitoneal administration at a dose of 7.5 mg/kg on day 3; assay type: functional
Mus musculus [38] = assay: Effect of compound on total white blood cell count in BDG1 male mice, after intraperitoneal administration at a dose of 5.63 mg/kg on day 7; assay type: functional
Mus musculus [39] = assay: Activity of compound dose of 2 mg/kg/day against Murine B-16 Melanocarcinoma in mice; assay type: functional
Mus musculus [40] = assay: Effect of compound on total white blood cell count in BDG1 male mice, after intraperitoneal administration at a dose of 5.63 mg/kg on day 5; assay type: functional
Mus musculus [41] = assay: Effect of compound on total white blood cell count in BDG1 male mice, after intraperitoneal administration at a dose of 4.22 mg/kg on day 3; assay type: functional
Mus musculus [42] = assay: Effect of compound on total white blood cell count in BDG1 male mice, after intraperitoneal administration at a dose of 4.22 mg/kg on day 5; assay type: functional
Mus musculus [43] = assay: Activity of compound dose of 4 mg/kg/day against Murine B-16 Melanocarcinoma in mice; assay type: functional
Mus musculus [44] = assay: Number of cured survivors, 45 days after administration of compound at a dose of 1 mg/kg/day in mice; assay type: functional
Mus musculus [45] = assay: Number of tumored survivors, 45 days after administration of compound at a dose of 8 mg/kg/day in mice; assay type: functional
Mus musculus [46] = assay: Effect of compound on total white blood cell count in BDG1 male mice, after intraperitoneal administration at a dose of 3.16 mg/kg on day 3; assay type: functional
Mus musculus [47] = assay: Activity of compound dose of 8 mg/kg/day against Murine B-16 Melanocarcinoma in mice; assay type: functional
Mus musculus [48] = assay: Activity of compound dose of 1 mg/kg/day against Murine B-16 Melanocarcinoma in mice; assay type: functional

Work on `COC12[C@@H]3N[C@@H]3CN1C1=C(C(=O)C(N3CC3C)=C(C)C1=O)[C@@H]2COC(N)=O` (stereo partly drawn) yielded a Change (Mus musculus [1]) of -24%, a Change (Mus musculus [2]) of -32% and a Change (Mus musculus [3]) of -6%. For the same molecule, the Change (Mus musculus [4]) was -16%, the Change (Mus musculus [5]) was -5% and the Change (Mus musculus [6]) was -12%. It also gave a Change (Mus musculus [7]) of 3%, a selectivity ratio [8] of 32 and a Change (Mus musculus [9]) of -37%. It also gave a Change (Mus musculus [10]) of -36%, a Change (Mus musculus [11]) of -39% and a Change (Mus musculus [12]) of -5%. The T/C (Mus musculus [13]) was 233%, the E1/2 (Mus musculus [14]) was -0.32 and the minimal effective dose (Mus musculus [15]) was 0.1 mg/kg. It also gave a Change (Mus musculus [16]) of 18% and a Change (Mus musculus [17]) of -24%.

Work on `C#CCNC1=C(C)C(=O)C2=C(C1=O)[C@H](COC(N)=O)C1(OC)[C@H]3[C@@H](CN21)N3C` (stereo partly drawn) yielded a Change (Mus musculus [18]) of -74%, a selectivity ratio [8] of 16 and a Change (Mus musculus [19]) of -69%. For the same molecule, the Change (Mus musculus [20]) was -67%, the Change (Mus musculus [21]) was -80% and the minimal effective dose (Mus musculus [22]) was 1.6 mg/kg. For the same molecule, the Change (Mus musculus [23]) was -77%, the Change (Mus musculus [24]) was -64% and the Change (Mus musculus [25]) was -84%. For the same molecule, the Change (Mus musculus [26]) was -49%, the T/C (Mus musculus [27]) was 300% and the Change (Mus musculus [28]) was -66%.

Molecule `CO[C@@]12[C@H](COC(N)=O)C3=C(C(=O)C(C)=C(N)C3=O)N1C[C@@H]1N[C@@H]12` [MITOMYCIN] has a Change (Mus musculus [29]) of -42%, a Survivors (Mus musculus [30]) of 1 and a Change (Mus musculus [31]) of -1%. For the same molecule, the T/C (Mus musculus [32]) was 122%, the Change (Mus musculus [33]) was -38% and the Change (Mus musculus [34]) was -67%. For the same molecule, the Change (Mus musculus [35]) was -53%, the Change (Mus musculus [36]) was -57% and the Change (Mus musculus [37]) was -58%. The Change (Mus musculus [38]) was -26%, the T/C (Mus musculus [39]) was 159% and the T/C (Mus musculus [13]) was 178%. The Change (Mus musculus [40]) was -58%, the Change (Mus musculus [41]) was -55% and the E1/2 (Mus musculus [14]) was -0.45. The Change (Mus musculus [42]) was -53%, the minimal effective dose (Mus musculus [15]) was 0.2 mg/kg and the T/C (Mus musculus [43]) was 193%. The Survivors (Mus musculus [44]) was 1, the Survivors (Mus musculus [45]) was 1 and the Change (Mus musculus [46]) was -48%. The Change (Mus musculus [17]) was -42%, the T/C (Mus musculus [47]) was 164% and the T/C (Mus musculus [48]) was 136%.
